Measurements published in ChEMBL document CHEMBL1145212, “Fluorinated diaryl sulfides as serotonin transporter ligands: synthesis, structure-activity relationship study, and in vivo evaluation of fluorine-18-labeled compounds as PET imaging agents” (J Med Chem, 2005).

What was measured:
[1] = tested on: Rattus norvegicus; test: Biodistribution of [18F]AFA in rat thalamus at 10 min postinjection in vivo; format: ADME, organism-based
Method in brief: (§1)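 Male Sprague-Dawley rats, three per group, received ~20 µCi of the F-18 radioligand in saline by tail-vein injection. Rats were anesthetized with CO2 and decapitated at 10, 30, 60, 90 or 120 min. Blood and brain regions were weighed and gamma-counted. %ID/g was decay- and tail-residual-corrected against F-18 standards made from the injectate and reported as mean ± SD.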

[2] = tested on: Rattus norvegicus; test: Biodistribution of [18F]AFA in rat hypothalamus at 30 min postinjection in vivo; format: ADME, organism-based; details: 0.5 h
Method in brief: (§2)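 Male Sprague-Dawley rats, three per time point, received the F-18 radioligand in saline (~20 µCi per rat at injection) by tail vein. Under CO2 anesthesia they were decapitated at 10, 30, 60, 90 or 120 min. Blood and dissected brain regions were weighed and gamma counted. Activity was decay-corrected, and injected dose was corrected for tail residual activity. Uptake was expressed as %ID/g versus injectate standards, mean ± SD.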

[3] = tested on: Rattus norvegicus; test: Biodistribution of [18F]AFA in rat frontal cortex at 30 min postinjection in vivo; format: ADME, organism-based; details: 0.5 h; method in brief: as §2
[4] = species: Rattus norvegicus; test: Specific binding of [18F]AFA in hypothalamus of rat pretreated with compound 7c; n=3; format: functional
[5] = tested on: Rattus norvegicus; test: Biodistribution of [18F]AFA in rat blood at 60 min postinjection in vivo; format: ADME, organism-based; details: 1 h; method in brief: as §2
[6] = tested on: Rattus norvegicus; test: Biodistribution of [18F]-AFA in rat thalamus at 120 min postinjection in vivo; format: ADME, organism-based; details: 2 h; method in brief: as §2
[7] = tested on: Rattus norvegicus; test: Biodistribution of [18F]AFA in rat striatum 60 min postinjection in vivo; format: ADME, organism-based; details: 1 h; method in brief: as §2
[8] = tested on: Rattus norvegicus; test: Biodistribution of [18F]AFA in rat thalamus at 90 min postinjection in vivo; format: ADME, organism-based; details: 1.5 h; method in brief: as §1
[9] = tested on: Rattus norvegicus; test: Biodistribution of [18F]AFA in rat thalamus at 30 min postinjection in vivo; format: ADME, organism-based; details: 0.5 h; method in brief: as §1
[10] = tested on: Rattus norvegicus; test: Biodistribution of [18F]AFA in rat hippocampus at 120 min postinjection in vivo; format: ADME, organism-based; details: 2 h; method in brief: as §2
[11] = tested on: Rattus norvegicus; test: Biodistribution of [18F]AFA in rat frontal cortex at 60 min postinjection in vivo; format: ADME, organism-based; details: 1 h; method in brief: as §2
[12] = tested on: Rattus norvegicus; test: Biodistribution of [18F]AFA in rat frontal cortex at 90 min postinjection in vivo; format: ADME, organism-based; details: 1.5 h; method in brief: as §2
[13] = tested on: Rattus norvegicus; test: Biodistribution of [18F]AFA in rat blood at 90 min postinjection in vivo; format: ADME, organism-based; details: 1.5 h; method in brief: as §2
[14] = tested on: Rattus norvegicus; test: Biodistribution of [18F]AFA in rat cerebellum at 30 min postinjection in vivo; format: ADME, organism-based; details: 0.5 h; method in brief: as §2
[15] = species: Rattus norvegicus; test: Specific binding of [18F]AFA in striatum of rat pretreated with compound 7c; n=3; format: functional
[16] = tested on: Rattus norvegicus; test: Biodistribution of [18F]AFA in rat hippocampus at 30 min postinjection in vivo; format: ADME, organism-based; details: 0.5 h; method in brief: as §2
[17] = tested on: Rattus norvegicus; test: Biodistribution of [18F]AFA in rat cerebellum at 120 min postinjection in vivo; format: ADME, organism-based; details: 2 h; method in brief: as §2
[18] = tested on: Rattus norvegicus; test: Biodistribution of [18F]AFA in rat cerebellum at 90 min postinjection in vivo; format: ADME, organism-based; details: 1.5 h; method in brief: as §2
[19] = tested on: Rattus norvegicus; test: Biodistribution of [18F]AFA in rat blood at 10 min postinjection in vivo; format: ADME, organism-based; method in brief: as §2
[20] = tested on: Rattus norvegicus; test: Biodistribution of [18F]AFA in rat striatum at 90 min postinjection in vivo; format: ADME, organism-based; details: 1.5 h; method in brief: as §1
[21] = tested on: Rattus norvegicus; test: Biodistribution of [18F]AFA in rat cerebellum at 10 min postinjection in vivo; format: ADME, organism-based; method in brief: as §2
[22] = tested on: Rattus norvegicus; test: Biodistribution of [18F]AFA in rat striatum at 120 min postinjection in vivo; format: ADME, organism-based; details: 2 h; method in brief: as §2
[23] = tested on: Rattus norvegicus; test: Biodistribution of [18F]AFA in rat blood at 30 min postinjection in vivo; format: ADME, organism-based; details: 0.5 h; method in brief: as §2
[24] = tested on: Rattus norvegicus; test: Biodistribution of [18F]AFA in rat hippocampus at 90 min postinjection in vivo; format: ADME, organism-based; details: 1.5 h; method in brief: as §2
[25] = tested on: Rattus norvegicus; test: Biodistribution of [18F]AFA in rat striatum at 10 min postinjection in vivo; format: ADME, organism-based; method in brief: as §2
[26] = tested on: Rattus norvegicus; test: Biodistribution of [18F]AFA in rat hypothalamus at 120 min postinjection in vivo; format: ADME, organism-based; details: 2 h; method in brief: as §2
[27] = tested on: Rattus norvegicus; test: Biodistribution of [18F]AFA in rat hippocampus at 60 min postinjection in vivo; format: ADME, organism-based; details: 1 h; method in brief: as §2
[28] = tested on: Rattus norvegicus; test: Biodistribution of [18F]AFA in rat cerebellum at 60 min postinjection in vivo; format: ADME, organism-based; details: 1 h; method in brief: as §2
[29] = tested on: Rattus norvegicus; test: Biodistribution of [18F]AFA in rat hypothalamus at 90 min postinjection in vivo; format: ADME, organism-based; details: 1.5 h; method in brief: as §2
[30] = tested on: Rattus norvegicus; test: Biodistribution of [18F]AFA in rat frontal cortex at 10 min postinjection in vivo; format: ADME, organism-based; method in brief: as §2
[31] = tested on: Rattus norvegicus; test: Biodistribution of [18F]AFA in rat thalamus at 60 min postinjection in vivo; format: ADME, organism-based; details: 1 h; method in brief: as §1
[32] = species: Rattus norvegicus; test: Specific binding of [18F]AFA in hippocampus of rat pretreated with compound 7c; n=3; format: functional
[33] = tested on: Rattus norvegicus; test: Biodistribution of [18F]AFA in rat hypothalamus at 10 min postinjection in vivo; format: ADME, organism-based; method in brief: as §2
[34] = tested on: Rattus norvegicus; test: Biodistribution of [18F]AFA in rat hippocampus at 10 min postinjection in vivo; format: ADME, organism-based; method in brief: as §2
[35] = species: Rattus norvegicus; test: Specific binding of [18F]AFA in frontal cortex of rat pretreated with compound 7c; n=3; format: functional
[36] = tested on: Rattus norvegicus; test: Biodistribution of [18F]AFA in rat striatum at 30 min postinjection in vivo; format: ADME, organism-based; details: 0.5 h; method in brief: as §2
[37] = tested on: Rattus norvegicus; test: Biodistribution of [18F]AFA in rat frontal cortex at 120 min postinjection in vivo; format: ADME, organism-based; details: 2 h; method in brief: as §2
[38] = tested on: Rattus norvegicus; test: Biodistribution of [18F]-AFA in rat hypothalamus at 60 min postinjection in vivo; format: ADME, organism-based; details: 1 h; method in brief: as §2
[39] = tested on: Rattus norvegicus; test: Biodistribution of [18F]AFA in rat blood at 120 min postinjection in vivo; format: ADME, organism-based; details: 2 h; method in brief: as §2
[40] = species: Rattus norvegicus; test: Specific binding of [18F]AFA in thalamus of rat pretreated with compound 7c; n=3; format: functional

CN(C)Cc1ccccc1Sc1ccc([18F])cc1N
Biodistribution [1]: 0.72 %ID/g
Biodistribution [2]: 0.66 %ID/g
Biodistribution [3]: 0.65 %ID/g
Specific binding [4]: 0.62 %ID/g
Biodistribution [5]: 0.08 %ID/g
Biodistribution [6]: 0.16 %ID/g
Biodistribution [7]: 0.26 %ID/g
Biodistribution [8]: 0.23 %ID/g
Biodistribution [9]: 0.69 %ID/g
Biodistribution [10]: 0.1 %ID/g
Biodistribution [11]: 0.28 %ID/g
Biodistribution [12]: 0.2 %ID/g
Biodistribution [13]: 0.08 %ID/g
Biodistribution [14]: 0.2 %ID/g
Specific binding [15]: 0.37 %ID/g
Biodistribution [16]: 0.48 %ID/g
Biodistribution [17]: 0.04 %ID/g
Biodistribution [18]: 0.04 %ID/g
Biodistribution [19]: 0.27 %ID/g
Biodistribution [20]: 0.19 %ID/g
Biodistribution [21]: 0.38 %ID/g
Biodistribution [22]: 0.11 %ID/g
Biodistribution [23]: 0.16 %ID/g
Biodistribution [24]: 0.18 %ID/g
Biodistribution [25]: 0.65 %ID/g
Biodistribution [26]: 0.17 %ID/g
Biodistribution [27]: 0.23 %ID/g
Biodistribution [28]: 0.07 %ID/g
Biodistribution [29]: 0.3 %ID/g
Biodistribution [30]: 0.81 %ID/g
Biodistribution [31]: 0.34 %ID/g
Specific binding [32]: 0.55 %ID/g
Biodistribution [33]: 0.73 %ID/g
Biodistribution [34]: 0.54 %ID/g
Specific binding [35]: 0.53 %ID/g
Biodistribution [36]: 0.58 %ID/g
Biodistribution [37]: 0.11 %ID/g
Biodistribution [38]: 0.38 %ID/g
Biodistribution [39]: 0.07 %ID/g
Specific binding [40]: 0.81 %ID/g
